Most compounds without a hit are left out; they make up all but 2.3% or so of the library.
CHT allo act = human CHT allosteric activation. Q9GZV3. CHT-expressing cells, membrane potential dye, choline EC20; hits give high values; LV-AA mutant CHT in HEK293 cells. B-score at 10 µM. 310,000 tested, 0.49% active. AID 488977;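 active = initial fluorescence not abnormally high and integrated response B-score, plate-corrected, over 3 SD above library mean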
Target sequence (Q9GZV3 whole entry, looked up): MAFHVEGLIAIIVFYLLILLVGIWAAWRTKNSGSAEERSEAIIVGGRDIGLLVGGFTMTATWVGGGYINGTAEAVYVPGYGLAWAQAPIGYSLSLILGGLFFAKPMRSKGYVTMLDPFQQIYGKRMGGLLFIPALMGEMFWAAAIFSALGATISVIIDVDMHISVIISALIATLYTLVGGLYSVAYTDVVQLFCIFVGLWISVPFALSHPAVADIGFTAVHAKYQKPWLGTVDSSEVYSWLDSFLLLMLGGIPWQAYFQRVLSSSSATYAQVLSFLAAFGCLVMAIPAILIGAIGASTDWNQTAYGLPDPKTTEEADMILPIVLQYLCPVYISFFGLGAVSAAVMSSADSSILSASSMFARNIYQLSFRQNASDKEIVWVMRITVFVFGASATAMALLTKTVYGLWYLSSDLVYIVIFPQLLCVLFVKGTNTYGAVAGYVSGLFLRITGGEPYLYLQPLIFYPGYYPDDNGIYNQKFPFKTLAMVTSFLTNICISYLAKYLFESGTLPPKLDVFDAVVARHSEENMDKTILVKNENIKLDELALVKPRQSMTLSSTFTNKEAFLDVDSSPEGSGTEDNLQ
NR2E3 ag-1 = NR2E3 (human) agonism; Q9Y5X4; inhibition of corepressor binding, % at 4.78 µM; GST-NR2E3/biotin-RetCOR TR-FRET, 1536-well; 320,000 tested, 0.12% active; AID 2300;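 active = percent inhibition above the cutoff of mean plus 3 SD of all tested compounds, set per screening campaign, cut at about 20% in these data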;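 note: 0% = DMSO wells and 100% = biotin wells as full block of FRET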
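Material: NR2E3–RetCOR corepressor complex / Amount: 1.35 nM GST-NR2E3 / Medium: Tris pH 7.5 / Compound: single nominal compound dose of 4.8 µM / Incubation: 5 h at 4 °C / Technique: TR-FRET, Eu(K)-anti-GST donor, streptavidin-D2 acceptor, ex 340, em 617/671 nm / Read-out basis: percent loss of FRET ratio relative to control wells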
CHT inh = inhibitors of human choline transporter CHT | B-score at 10 µM | 310,000 tested, 0.86% active | Q9GZV3 | CHT-expressing cells, membrane potential dye, choline response; hits give low values;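 active = B-score over 3 SD under the library average, and starting fluorescence ratio not unusually high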;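 note: choline stimulus applied at its EC90 after an EC20 pre-addition; B-score computed on integrated fluorescence ratio after choline addition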
GalR3 antag = human GalR3 antagonism; HEK293 GalR3-CNG cAMP membrane potential fluorescence; galR3 body fused to GalR1 C-terminus; O60755; 360,000 tested, 0.44% active; inhibition, % at 3 µM; AID 651719;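 active = inhibition above the screen-wide average plus 3 SD, cut at about 13% in these data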;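 note: forskolin and galanin both at EC90 stimulate the cells; cAMP rise reported by CNG channel membrane potential dye signal; 0% = forskolin plus galanin with DMSO and 100% = forskolin alone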
NR2E3 ag-2 = agonists of human NR2E3 nuclear receptor; Q9Y5X4; CHO-S Gal4-NCOR/VP16-NR2E3 two-hybrid, luciferase; inhibition of corepressor binding, % at 3.98 µM; 360,000 tested, 0.35% active; AID 602229;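 active = inhibition above the mean of all tested compounds plus 3 SD, cut at about 70% in these data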;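 note: 0% = DMSO with NR2E3 transfected cells and 100% = cells lacking NR2E3 construct; higher means lower luciferase signal from less NR2E3 corepressor binding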
COUP-TFII inh = blocks human COUP-TFII nuclear receptor; HEK293T NGFI-A luciferase reporter, luminescence; inhibition, % at 8.6 µM; 370,000 tested, 0.7% active;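 active = inhibition above a per-plate cutoff, mean inhibition of test wells between control levels plus 3 SD, cut at about 38% in these data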;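 note: cells cotransfected with COUP-TFII expression vector driving the NGFI-A reporter; 0% = median of COUP-TF2 test wells and 100% = reporter-only cells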
NR2E3 ag conf = confirmation of human NR2E3 agonists | inhibition, % at 3.98 µM | AID 624378 | 2,300 tested, 51% active | CHO-S mammalian two-hybrid NR2E3-NCOR, luciferase luminescence | shares compounds with NR2E3 ag-2;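 active = average inhibition above a cutoff equal to the mean inhibition of all tested compounds plus one SD, cut at about 70% in these data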;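 note: 0% = DMSO in NR2E3 cells and 100% = DMSO in cells lacking NR2E3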
GAL4-VP16 luc = counter-screen for NR2E3 agonists: GAL4-VP16 reporter inhibitors; 2,300 tested, 29% active; AID 624379; CHO-S GAL4-VP16 luciferase reporter, luminescence; shares compounds with NR2E3 ag-2; inhibition, % at 3.98 µM;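 active = mean inhibition above a cutoff equal to the average over all tested compounds plus one standard deviation, cut at about 70% in these data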;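 note: luciferase from a UAS reporter driven by GAL4-VP16 transactivation; 0% = DMSO with VP16-transfected cells and 100% = DMSO with cells lacking VP16; higher means less reporter light so more repression of VP16 activity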
Starred values were filed as active, the others as inactive; i = inactive; · = no result shown.

SMILES	CHT allo act	NR2E3 ag-1	CHT inh	GalR3 antag	NR2E3 ag-2	COUP-TFII inh	NR2E3 ag conf	GAL4-VP16 luc
CSc1nc(-c2ccc(Cl)cc2)c(C#N)c(=O)[nH]1	i	12.4	i	-5.6	-27.4	15.7	·	·
CCCN(CC1CC1)C(=S)NC(=O)c1cc(Br)ccc1Cl	·	·	·	-4.7	81.2*	7.4	-1.4	7.8
NC(=S)NN=Cc1nccc2c(C(F)(F)F)cccc12	·	·	·	-3.0	64.7	-55.1	-10.0	21.1
O=C(C1CC1)N1CCc2cc(Br)cc(S(=O)(=O)N3CCN(c4ccccn4)CC3)c21	i	1.2	i	-1.1	86.7*	0.5	90.0*	2.5
CC(=O)NC(C)C(=O)N1CCCC1C(=O)N1CCCC1C(=O)NC(C)C(=O)NC1C(=O)NC(CC(C)C)C(=O)NC2CCCCNC(=O)CCC(C(=O)NC(Cc3ccc(O)cc3)C(=O)O)NC(=O)C3CCC(=O)OCC(NC(=O)C4CCCN4C(=O)C(Cc4c[nH]c5ccccc45)NC2=O)C(=O)NC(CC(=O)OC1C)C(=O)NC(Cc1c[nH]c2ccccc12)C(=O)N3 (stereo not given)	·	·	·	·	·	14.2	·	·
CN=C1NC(=O)/C(=C\c2cc(C)n(-c3ccccc3F)c2C)S1	·	·	·	·	·	-18.4	·	·
CCCN(CC1CC1)C(=S)NC(=O)c1ccccc1C	·	·	·	-1.0	-13.4	15.0	·	·
C=CCn1c(O)c(N=NC(=S)Nc2cccc(OC)c2)c2ccccc21	i	-0.5	i	-13.3	77.0*	8.0	31.3	35.1
CN(CC(=O)Nc1cccc(F)c1)C(=O)c1cccc(S(=O)(=O)N2CCN(c3ccccc3)CC2)c1	i	-2.8	i	-4.7	25.9	20.6	·	·
Cc1occc1C(=O)N1CCN(c2ccc(Cl)c(Cl)c2)CC1	i	3.9	i	-8.4	54.2	10.9	81.0*	58.2
O=C(C=P(c1ccccc1)(c1ccccc1)c1ccccc1)c1ccccc1-c1ccccc1C(=O)C=P(c1ccccc1)(c1ccccc1)c1ccccc1	·	·	·	33.4*	98.4*	79.8*	99.5*	87.4*
COc1ccc(S[C@]2(C(=O)NCCCN(C)C)CC(=O)N[C@@H]2c2ccc(OC)cc2)cc1	·	·	·	·	·	-13.5	·	·
O=C(NC(NNc1ccc([N+](=O)[O-])cc1)(C(F)(F)F)C(F)(F)F)c1ccc(Cl)cc1	i	4.2	i	-4.3	47.7	14.3	80.3*	84.9*
Cc1ccc(OCc2nnc(SCC(=O)Nc3ccc(OCc4ccccc4)cc3)n2-c2ccc(Cl)cc2)cc1	·	·	·	·	·	-11.4	·	·
O=C(Nc1cccc(S(=O)(=O)N2CCOCC2)c1)c1cccc(S(=O)(=O)N2CCCC2)c1	·	·	·	-0.6	-2.9	21.4	·	·
Cc1cc(=O)[nH]c(SCC(=O)Nc2ccc3c(c2)CCC3)c1C#N	·	0.5	·	-1.1	54.7	-11.7	38.5	41.4
Cc1nc2ccc(NS(=O)(=O)c3ccc(C)c(C)c3)cc2s1	i	1.8	i	-4.9	81.3*	12.0	95.9*	80.1*
O=C(CSc1nnc(-c2cccnc2)n1C1CCCCC1)N1CCCC1	·	·	·	·	·	4.1	·	·
CC(=O)c1c(C)oc2ccc(N(C(C)=O)S(=O)(=O)c3ccc(Br)cc3)cc12	i	7.0	i	1.4	89.9*	2.2	90.4*	72.6*
C=CCOc1ccccc1CNc1ccc2c(c1)OCCO2	i	-2.9	i	·	48.6	·	48.8	-8.0
Fc1ccc(C(CCCn2nnc(-c3cccnc3)n2)c2ccc(F)cc2)cc1	i	-0.3	i	-3.4	51.9	26.2	55.1	50.9
Cc1ccccc1C(=O)N(C)[C@H]1C[C@H]2c3[nH]c4c(-c5ccc6c(c5)OCO6)cccc4c3CCN2C(=O)[C@H]1[C@H](C)O	·	·	·	-5.6	·	-6.0	·	·
CCc1cc2c(=O)n(-c3ccccc3)c(SCC(N)=O)nc2s1	i	3.5	i	-6.8	-19.1	-21.2	·	·
Cc1cccc(NC(=O)c2ccc(F)c(S(=O)(=O)NCc3ccco3)c2)c1	i	-0.9	i	-6.3	-13.4	22.6	·	·
O=C(Nc1ccc(-n2ccc(C(F)(F)F)n2)cc1)Nc1cccc(Cl)c1	i	-1.5	i	-8.9	81.6*	-21.0	98.6*	75.5*
SMILES	CHT allo act	NR2E3 ag-1	CHT inh	GalR3 antag	NR2E3 ag-2	COUP-TFII inh	NR2E3 ag conf	GAL4-VP16 luc
COC(=O)N1C2CCCCC2=NN(c2ccccc2)N1C(=O)OC (stereo not given)	·	·	·	-5.6	70.7*	-5.5	5.8	17.9
Cc1ccccc1CS(=O)(=O)Cc1ccc(C(=O)Nc2cccc(C)c2C)o1	·	·	·	·	·	14.4	·	·
O=S(=O)(Nc1ccc2c(c1)OCCO2)c1ccc(F)c(F)c1	i	-2.4	i	-7.7	36.9	12.7	·	·
CCN(CC)c1ccc(-c2nn3c(-c4ccc(C(C)(C)C)cc4)nnc3s2)cc1	·	·	·	·	·	-2.0	·	·
COC(=O)[C@]12C[C@H](CC(=O)NCCCCc3ccccc3)C(=O)N(CCc3ccc(OC)c(OC)c3)C1=C[C@H](C(C)C)O[C@@H]2C1CC1	·	·	·	·	·	-5.9	·	·
COc1cccc(CN(C)C(=O)c2cccc(S(=O)(=O)N3CCN(c4ccccc4)CC3)c2)c1	·	·	·	3.8	43.9	23.5	·	·
CCOC(=O)[C@@]12CCC3=C1N(CCC3)C(=O)[C@H](CC(=O)NCc1ccc(C)o1)C2	·	·	·	·	·	14.1	·	·
O=C(CCCl)NC1CCCCN(Cc2ccc(OC(F)(F)F)cc2)C1=O (stereo not given)	·	·	·	·	·	2.0	·	·
CC(C)OC(=O)CSc1nnc(CNc2ccc(Cl)cc2)n1Cc1ccccc1	i	1.6	i	-6.7	72.6*	7.1	42.4	62.6
CCCOc1ccc(N2C(=O)CC(N(Cc3ccco3)C(=O)CCC(=O)O)C2=O)cc1 (stereo not given)	i	-3.4	i	-4.6	-24.9	11.8	·	·
COc1ccc(C2=CSC3=NCCN23)cc1[N+](=O)[O-]	i	1.8	i	-7.2	0.4	0.6	·	·
Cc1cccc(/C=N/Nc2cc(N3CCOCC3)nc(N3CCOCC3)n2)c1	i	2.1	i	-0.2	61.2	-8.1	75.0*	36.3
CC(C)c1ccc(-c2csc(NC(=O)c3cccs3)c2C(=O)O)cc1	i	-0.3	i	-3.4	49.4	13.9	94.4*	15.9
CCCCCc1ccc(NC(=O)O[C@@H]2CC[C@@]34CCCN3C(=O)CCC[C@H]4C2)cc1	·	·	·	·	·	31.0	·	·
O=C(NCCc1ccccc1F)c1ccc2c(c1)ncn2C1CCCCC1	·	·	·	·	·	-62.8	·	·
NS(=O)(=O)c1ccc(CCNc2nn3c(-c4ccc(F)c(Cl)c4)cnc3s2)cc1	·	·	·	-5.4	62.0	35.3	64.4	49.7
O=C(CCCc1ccccc1)Nc1ccnn1C1CCN(Cc2ccccc2)CC1	i	-1.1	i	-7.1	18.2	-0.7	·	·
COc1ccc(C(C(=O)NC2CCCC2)n2c(Cc3cc(F)cc(F)c3)nc3ccccc32)cc1 (stereo not given)	·	·	·	-9.3	·	9.6	·	·
Cc1nc2ccc(NS(=O)(=O)c3ccc(F)cc3F)cc2s1	·	0.4	·	-6.8	16.4	12.3	·	·
CCCC(=O)N1CCN(c2ccc(NC(=O)c3cc4ccccc4o3)cc2Cl)CC1	i	2.0	-7.44*	-2.2	50.9	36.5	40.0	25.9
Cc1csc2c(N3CCN(C(=O)c4ccc(C(C)(C)C)cc4)CC3)ncnc12	i	-4.3	i	-6.3	76.8*	-0.4	96.6*	83.9*

High-throughput results as filed in PubChem BioAssay.
